These results are taken from ChEMBL document CHEMBL4433264, “Novel hydrophilic galactose-conjugated chlorin e6 derivatives for photodynamic therapy and fluorescence imaging” (Bioorg Med Chem Lett, 2019).

Data set [1] can be described thus: Aqueous solubility of the compound by UV spectroscopy. Conditions: buffer. Format: physicochemical.
Data set [2] in a line: Dark toxicity in human HeLa cells assessed as reduction in cell viability. Format: cell-based. The procedure, abridged:
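HeLa cells were grown in DMEM/F12 with 10% FBS, without antibiotics, at 37 °C and 5% CO2, and exposed to compound without irradiation. Live cells were counted by fluorometric microculture cytotoxicity assay (FMCA), with 10 independent microcultures per concentration. Outliers were screened by Grubbs criterion, and IC50 was derived from concentration versus survival index (±SE).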

The subject of data set [3] is HeLa. The experiment in a line: Phototoxicity in human HeLa cells assessed as reduction in cell viability in presence of irradiation with LED light at 12 J/cm2. The format is functional, cell-based. Conditions: light or radiation study. Put shortly:
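HeLa cells were cultured in DMEM/F12 with 10% FBS, antibiotic-free, at 37 °C and 5% CO2. Compound-treated cells were irradiated with a 660 nm LED at 12 J/cm2. Viable cells were quantified by FMCA using 10 independent microcultures per concentration. Grubbs criterion removed artifacts before IC50 was calculated from concentration versus survival index (±SE).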

Data set [4] is described as follows: Drug penetration in human HeLa cells at 10 uM measured after 40 mins by fluorescence microscopy. The format is ADME, cell-based. The procedure, abridged: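 HeLa cells were incubated for 40 min with compound at 10 μM, alongside untreated cells. Uptake was judged by intracellular red fluorescence under fluorescence microscopy, paired with light micrographs of the same fields.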

The nature of data set [5]: Potency index, ratio of IC50 for dark toxicity in human HeLa cells to IC50 for phototoxicity in human HeLa cells in presence of irradiation with LED light at 12 J/cm2. The format is cell-based. Particulars: read-out: Ratio IC50. The procedure, abridged: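 The index is dark IC50 divided by photoinduced IC50 in HeLa cells. Both IC50 values come from FMCA viability readings (10 microcultures per concentration, Grubbs outlier check, fit of concentration versus survival index). The phototoxicity arm used 660 nm LED irradiation at 12 J/cm2.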

For `C=Cc1c(C)c2cc3nc(c(CC(=O)OC)c4[nH]c(cc5nc(cc1[nH]2)C(C)=C5CC)c(C)c4C(=O)NCCN(C[C@H]1OC(O)[C@H](O)[C@@H](O)[C@H]1O)C[C@H]1OC(O)[C@H](O)[C@@H](O)[C@H]1O)[C@@H](CCC(=O)OC)[C@@H]3C` (some centres undefined), the solubility result in data set [1] is reported as “Soluble”. For the same compound, the IC50 in data set [2] amounted to 6.1 µM; in data set [3], 1110 nM. Moreover, in data set [4], the Drug uptake entry is “Active”.

As to `C=Cc1c(C)c2cc3nc(c(CC(=O)OC)c4[nH]c(cc5nc(cc1[nH]2)C(C)=C5CC)c(C)c4C(=O)NCCN(C[C@H]1OC(O)[C@H](O)[C@@H](O)[C@H]1O)C[C@H]1OC(O)[C@H](O)[C@@H](O)[C@H]1O)[C@@H](CCC(=O)NCCN(C[C@H]1OC(O)[C@H](O)[C@@H](O)[C@H]1O)C[C@H]1OC(O)[C@H](O)[C@@H](O)[C@H]1O)[C@@H]3C` (some centres undefined), in data set [1], the solubility result is recorded as “Soluble”. In addition, the IC50 in data set [2] came to 59.6 µM; in data set [3] it was 1570 nM. The selectivity ratio in data set [5] was determined as 38. In addition, in data set [4], the Drug uptake entry was “Active”.

In the case of `C=Cc1c(C)c2cc3nc(c(CC(=O)OC)c4[nH]c(cc5nc(cc1[nH]2)C(C)=C5CC)c(C)c4C(=O)NCCN(C[C@H]1OC(O)[C@H](O)[C@@H](O)[C@H]1O)C[C@H]1OC(O)[C@H](O)[C@@H](O)[C@H]1O)[C@@H](CCC(=O)O)[C@@H]3C` (some centres undefined), in data set [1], the solubility result is on record as “Soluble”. The IC50 in data set [2] stood at 39 µM; in data set [3], 1240 nM. Moreover, the selectivity ratio in data set [5] came to 31. The Drug uptake entry in data set [4] is reported as “Active”.
